TRPC4 potent: positive allosteric modulators of TRPC4, primary screen, cell-based, mouse TRPC4beta, HEK293 mu-opioid, Fluo-4 calcium; Short transient receptor potential channel 4 (Mus musculus), Q9QUQ5; DAMGO EC20, Fluo-4 Ca2+ flux; active compounds read high; B-score at 10 µM; 310,000 compounds, 0.42% hits; AID 2227, 2009;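 active = B-score of calcium response area above 5 SD of library B-scores, with initial fluorescence ratio within 5 SD of library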;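 also: B-score of integrated fluorescence ratio over time as area under calcium response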
TRPC4 agonist: activators of mouse TRPC4 channel, primary screen, Fluo4 calcium, HEK293 TRPC4beta/mu-opioid cells | Fluo4 calcium fluorescence; active compounds read high | B-score at 10 µM | 310,000 compounds, 0.49% hits;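 active = B-score above 5 SD of library B-scores, and initial fluorescence ratio not above library mean plus 5 SD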;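 also: positive B-score marks a calcium rise read as TRPC4 activation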
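System – HEK293 cells stably co-expressing mouse TRPC4beta and mu-opioid receptor · Signal – Fluo4 calcium-sensitive dye fluorescence, kinetic, 1 Hz baseline · Benchmarks – buffer (low) and maximal DAMGO (high) · Read-out – B score of integrated fluorescence ratio per well · Incubation – dye loading 45 min room temperature, 110 s kinetic read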
TRPC6 act: mouse TRPC6 channel activators, primary screen, cell-based, HEK293, membrane potential dye; B-score at 10 µM; HEK293-TRPC6 membrane potential dye fluorescence; active compounds read high; AID 2550, 2010; 310,000 compounds, 0.13% hits;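 active = B-score of the integrated fluorescence ratio above library mean plus 3 SD, and starting fluorescence ratio within library mean plus 5 SD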;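 also: higher score means more depolarization so channel activation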
Target sequence (Q61143 whole entry, looked up): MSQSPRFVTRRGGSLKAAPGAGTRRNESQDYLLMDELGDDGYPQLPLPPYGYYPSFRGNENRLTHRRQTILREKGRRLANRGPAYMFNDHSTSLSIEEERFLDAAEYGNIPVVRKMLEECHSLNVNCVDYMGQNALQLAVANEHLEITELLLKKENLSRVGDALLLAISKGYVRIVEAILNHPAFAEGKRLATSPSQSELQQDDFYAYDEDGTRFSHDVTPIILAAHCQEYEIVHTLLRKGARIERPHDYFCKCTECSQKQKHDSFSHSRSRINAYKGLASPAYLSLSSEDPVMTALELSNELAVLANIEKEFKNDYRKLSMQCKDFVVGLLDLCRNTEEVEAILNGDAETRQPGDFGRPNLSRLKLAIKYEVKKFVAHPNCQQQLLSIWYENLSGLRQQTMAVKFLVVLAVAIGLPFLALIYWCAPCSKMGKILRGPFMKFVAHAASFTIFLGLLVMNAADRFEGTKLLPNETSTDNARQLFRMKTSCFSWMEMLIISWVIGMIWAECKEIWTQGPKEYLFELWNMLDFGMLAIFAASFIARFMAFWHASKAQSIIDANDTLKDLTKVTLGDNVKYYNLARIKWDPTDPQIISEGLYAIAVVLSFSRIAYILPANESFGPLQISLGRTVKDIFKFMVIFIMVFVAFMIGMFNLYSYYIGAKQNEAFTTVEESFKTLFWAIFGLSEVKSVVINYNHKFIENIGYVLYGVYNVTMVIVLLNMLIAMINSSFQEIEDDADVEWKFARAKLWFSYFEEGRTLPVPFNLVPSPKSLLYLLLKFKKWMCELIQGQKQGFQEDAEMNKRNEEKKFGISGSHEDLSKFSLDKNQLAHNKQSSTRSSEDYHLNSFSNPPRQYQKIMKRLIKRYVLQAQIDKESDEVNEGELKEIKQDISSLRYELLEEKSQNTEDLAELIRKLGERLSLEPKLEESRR
TRPC4 inh: inhibitors of mouse TRPC4 channel, primary screen, Fluo4 calcium, HEK293 TRPC4beta/mu-opioid cells; Short transient receptor potential channel 4 (Mus musculus), Q9QUQ5; DAMGO-evoked Fluo4 calcium flux; active compounds read low; B-score at 10 µM; 300,000 compounds, 0.39% hits;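 active = B-score over 3 SD under the library average, no early fluorescence shift, positive overall ratio signal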
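Assay system: HEK293 cells with stable TRPC4beta plus mu-opioid receptor expression. Dosing: single dose. Measured by: Fluo4 Ca2+ flux fluorescence. Also added: DAMGO in two steps, submaximal then maximal. Read-out: B score from integrated Fluo4 fluorescence ratio.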
TRPC6 inh: mouse TRPC6 channel inhibitors, primary screen, cell-based, HEK293, membrane potential dye; Short transient receptor potential channel 6 (Mus musculus), Q61143; ACh-evoked depolarization; active compounds read low; B-score at 10 µM; 310,000 compounds, 1.1% hits; AID 2553, 2010;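 active = B-score under library mean minus 3 SD, initial fluorescence not abnormally high, positive integrated signal ratio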;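 also: B-score derived from integrated fluorescence ratio over the kinetic read; more negative B-score means stronger inhibition of depolarization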
* marks the source's active call; other numbers are inactive results; i = inactive. Only some compounds are listed: those with a hit (about 2.3% of all), similar ones and a draw of the others.

SMILES	TRPC4 potent	TRPC4 agonist	TRPC6 act	TRPC4 inh	TRPC6 inh
Cc1ccc(NC(=S)Nc2ccc(Cl)c(Cl)c2)c(OC(F)F)c1	i	i	i	i	i
Cc1ccc(Nc2nc(N)c([N+](=O)[O-])c(N3CCOCC3)n2)cc1	i	i	i	i	i
Cc1ccc(S(=O)(=O)Nc2c(NC3CCCCC3)c3ccccc3oc2=O)c(C)c1	i	i	i	i	i
CCOc1ccc(N2C(=O)CC(N3CCN(C4CCc5ccccc5C4)CC3)C2=O)cc1 (configuration not stated)	14*	i	i	i	i
C/C(CCc1ccc2c(c1)OCO2)=N\NC(=O)c1ccccc1Br	i	i	i	i	i
CN1CCC23c4ccccc4NC1C21CCN(C)C3Nc2ccccc21	i	i	i	i	i
CN(C)C(CNC(=O)c1cccc(S(=O)(=O)N(C)C)c1)c1ccccc1 (configuration not stated)	i	109*	i	i	i
CN(C)CCSc1nc(-c2ccccc2)nc2c1CCCC2	20*	68*	i	i	i
C[C@@H](C(=O)CC(=O)OC(C)(C)C)[C@@H](O)c1c(F)cccc1Cl	i	i	i	i	i
C(=N\Nc1ncnc2nc[nH]c12)/c1cccs1	i	i	i	i	i
CN1CCN(c2ccccc2NC(=O)c2ccc(-c3ccc(Cl)c(Cl)c3)o2)CC1	i	i	i	i	i
CN1C(=O)[C@@H]2[C@H](C1=O)[C@@H]1C(=O)Nc3ccccc3C(=O)N1[C@@H]2c1ccc(Br)cc1	i	i	i	i	i
COc1ccc(C(CNC(=O)c2ccc3c(c2)OCCO3)N(C)C)cc1 (configuration not stated)	i	164*	i	i	i
CCCN1CCC(NC(=O)CCc2nnc(Cc3cc(OC)ccc3OC)o2)CC1	10*	55*	i	i	i
CCOc1cc(/C=C2\C(=N)N3N=CSC3=NC2=O)ccc1OS(=O)(=O)c1ccccc1	i	i	i	-6*	i
CN1CCN(S(=O)(=O)c2ccc(Oc3cccc(C(F)(F)F)c3)nc2)CC1	i	i	i	i	i
O=C(NC1CC1)C1=C[C@H](c2csc3ccccc23)C[C@H](OCc2ccc(CO)cc2)O1	i	113*	i	i	i
CCC1(c2ccc(F)cc2)NC(=O)N(CC(=O)Nc2cccc(S(=O)(=O)N3CCCCC3)c2)C1=O (configuration not stated)	12*	i	i	i	i
Oc1ccccc1/C=N/NC(=S)NC1CC2CC1C1C=CCC21 (configuration not stated)	i	i	i	-8*	i
NC(=O)CSc1nc2ccccc2c(=O)n1CCc1ccccc1	i	i	i	i	i
CCOc1ccc(NC(=O)c2c[nH]n3c(=O)cc(C4CCN(C(=O)OC(C)(C)C)CC4)nc23)cc1	i	i	i	-7*	i
CCCN(CC#CC(O)(c1ccccc1)c1cccnc1)CCC (configuration not stated)	i	i	i	i	i
C=CCn1c(SCc2ccc(C#N)cc2)nnc1-c1ccc(C)cc1	i	i	i	i	i
CCCCNCc1cc(Cl)c(OCCC)c(OCC)c1	i	i	i	-7*	i
C=CCc1ccccc1OCC(CN1CCCCC1)OC(C)=O (configuration not stated)	i	i	i	-6*	i
SMILES	TRPC4 potent	TRPC4 agonist	TRPC6 act	TRPC4 inh	TRPC6 inh
N#Cc1c(N2CCCCC2)nc(N)c2c(N)nc3c(c12)CC(c1ccccc1)O3 (configuration not stated)	i	i	i	-9*	i
O=C(Nc1ccc(-c2noc(CCc3ccccc3)n2)cc1)c1cccnc1	i	i	i	i	i
COc1ccc(OCC(O)CN2CCC(CN3C(=O)c4cccc5cccc(c45)C3=O)CC2)cc1 (configuration not stated)	i	i	i	i	i
CCOC(=O)C1CCCN(C2CCN(Cc3nc(Cc4ccccc4)no3)CC2)C1 (configuration not stated)	11*	i	i	i	i
CC(C)(C)c1ccc(C(=O)NC(=S)NNC(=O)c2cccs2)cc1	i	339*	i	i	i
Nc1nc(Nc2cccc(C(F)(F)F)c2)nc(C(F)(F)F)n1	i	i	i	i	-6.09*
CC1(C)CC(=O)C(C=NCCc2ccccn2)=C(O)C1	i	50*	i	i	i
O=C1C=C(N2CCOCC2)c2ccccc2C1=O	i	i	i	i	i
CC(C)(C)n1cnc2cc(NCc3ccc(Br)cc3)ccc21	25*	i	i	i	i
N#Cc1c2c(c(-c3ccco3)[nH]c1=O)CCCC2	i	i	i	i	i
CCC(=O)N/C(N)=N/c1nc(C)c2cc(OC)ccc2n1	i	i	i	-7*	i
O=C(NCc1ccc2c(c1)OCO2)c1ccc2c(c1)N(Cc1c(F)cccc1Cl)C(=O)CS2	i	i	i	i	i
Cn1c(CN2CCN(c3cccc(Cl)c3)CC2)nc2ccccc21	i	84*	i	i	i
COc1ccc2c(C)c(CCC(=O)NCCCN3CCCC3=O)c(=O)oc2c1C	i	i	i	-6*	i
COCCn1c(SCc2cccc([N+](=O)[O-])c2)nc2ccccc2c1=O	i	i	i	-6*	i
O=C(Nc1ccccc1)C1=C[C@H](c2ccccc2)C[C@H](OCc2ccc(CO)cc2)O1	12*	i	i	i	i
CCc1cccc(CC)c1NC(=O)CSc1nnc(C2CC2)n1C	i	i	i	i	i
Cc1cc(C)c2c(=O)n(CC(=O)NCCCN3CCN(c4ccccc4F)CC3)sc2n1	i	i	i	-5*	i
CC(C)Sc1nc2sc3c(c2c2nnc(SCC(=O)NCc4ccco4)n12)CCCC3	i	i	i	-7*	i
C=CCNC(=S)N1CCN(c2ncc(C(F)(F)F)cc2Cl)CC1	11*	i	i	i	i

High-throughput results: PubChem BioAssay, Johns Hopkins Ion Channel Center
